Measurements as given in ChEMBL document CHEMBL1799999, “N-benzoylated phenoxazines and phenothiazines: synthesis, antiproliferative activity, and inhibition of tubulin polymerization” (J Med Chem, 2011).
Activity calls are given as the source filed them. No cut-off for these calls is given here.

Experiments:
NCI-H460 = assay: Antiproliferative activity against human NCI-H460 cells after 48 hrs by alamar blue assay; type: functional, cell-based; details: NCI-H460, 48 h
Outline: (§1)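 Cells seeded in growth medium and grown 24 h at 37 °C/5% CO2. 10 mM DMSO stocks diluted in half-log steps into medium, final DMSO 0.316%. After 45 h of compound exposure, AlamarBlue (resazurin) added for a further 3 h, giving 48 h total. Fluorescence read at 590 nm against untreated and cell-free blanks. At least two replicates; IC50 by nonlinear regression.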

K562 [1] = assay: Antiproliferative activity against human K562 cells after 48 hrs by hemocytometric analysis; type: functional, cell-based; details: K562, 48 h
Outline: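 K562 cells in RPMI 1640 with 10% FBS at 37 °C/5% CO2, plated at 2 × 10^5 cells/mL. Compounds in DMSO/methanol 1:1, final vehicle 0.5%. Cells counted in a Neubauer hemocytometer after 48 h and expressed as % of untreated control. Triplicate wells, three experiments; IC50 by nonlinear regression.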

SK-OV-3 = assay: Antiproliferative activity against human SKOV3 cells after 48 hrs by alamar blue assay; type: functional, cell-based; details: SK-OV-3, 48 h; outline: as §1
BT-549 = assay: Antiproliferative activity against human BT549 cells after 48 hrs by alamar blue assay; type: functional, cell-based; details: BT-549, 48 h; outline: as §1
SW480 = assay: Antiproliferative activity against human SW480 cells after 48 hrs by alamar blue assay; type: functional, cell-based; details: SW480, 48 h; outline: as §1
DLD-1 = assay: Antiproliferative activity against human DLD1 cells after 48 hrs by alamar blue assay; type: functional, cell-based; details: DLD-1, 48 h; outline: as §1
SK-N-SH = assay: Antiproliferative activity against human SK-N-SH cells after 72 hrs by sulforhodamine staining method; type: functional
Outline: (§2)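 Panel of 83 solid-tumour lines plus resting PBMC, run by the DTP NCI sulforhodamine B staining protocol. Compound exposure 72 h, concentrations from 0.0001 to 10 μM. GI50 taken per line; z-scores computed relative to the panel mean GI50.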

MG-63 = assay: Antiproliferative activity against human MG63 cells after 72 hrs by sulforhodamine staining method; type: functional; details: MG-63, 72 h; outline: as §2
SK-N-AS = assay: Antiproliferative activity against human SK-N-AS cells after 72 hrs by sulforhodamine staining method; type: functional; outline: as §2
5637 = assay: Antiproliferative activity against human 5637 cells after 72 hrs by sulforhodamine staining method; type: functional; details: Homo sapiens, 5637, 72 h; outline: as §2
RD = assay: Antiproliferative activity against human RD cells after 72 hrs by sulforhodamine staining method; type: functional; outline: as §2
SK-MEL-28 = assay: Antiproliferative activity against human SK-MEL-28 cells after 72 hrs by sulforhodamine staining method; type: functional; details: SK-MEL-28, 72 h; outline: as §2
HT-1080 = assay: Antiproliferative activity against human HT1080 cells after 72 hrs by sulforhodamine staining method; type: functional; details: HT-1080, 72 h; outline: as §2
A-375 = assay: Antiproliferative activity against human A375 cells after 72 hrs by sulforhodamine staining method; type: functional; details: A-375, 72 h; outline: as §2
MIA PaCa-2 = assay: Antiproliferative activity against human MIAPaCa2 cells after 72 hrs by sulforhodamine staining method; type: functional; details: MIA PaCa-2, 72 h; outline: as §2
HT-29 = assay: Antiproliferative activity against human HT-29 cells after 72 hrs by sulforhodamine staining method; type: functional; details: HT-29, 72 h; outline: as §2
COLO 205 = assay: Antiproliferative activity against human COLO205 cells after 72 hrs by sulforhodamine staining method; type: functional; details: COLO 205, 72 h; outline: as §2
BXPC-3 = assay: Antiproliferative activity against human BxPC3 cells after 72 hrs by sulforhodamine staining method; type: functional; details: BXPC-3, 72 h; outline: as §2
[2] = Antiproliferative activity against human MDA-MB-436 cells after 72 hrs by sulforhodamine staining method; type: functional; details: MDA-MB-436, 72 h; outline: as §2
[3] = Antiproliferative activity against human MT3 cells after 72 hrs by sulforhodamine staining method; type: functional; details: MT-3, 72 h; outline: as §2
IGROV-1 = assay: Antiproliferative activity against human IGROV1 cells after 72 hrs by sulforhodamine staining method; type: functional; details: IGROV-1, 72 h; outline: as §2
COLO-678 = assay: Antiproliferative activity against human COLO-678 cells after 72 hrs by sulforhodamine staining method; type: functional; details: COLO-678, 72 h; outline: as §2
[4] = Antiproliferative activity against human resting PBMC after 72 hrs by sulforhodamine staining method; type: cell-based; outline: as §2
ASPC1 = assay: Antiproliferative activity against human AsPC1 cells after 72 hrs by sulforhodamine staining method; type: functional; details: ASPC1, 72 h; outline: as §2
Tubulin = Tubulin (Sus scrofa, UniProt P02554+P02550); assay: Inhibition of pig tubulin polymerization determined after 45 mins at 37 degC by turbidimetric analysis; type: protein assay
Outline: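 Microtubule protein (80–90% tubulin with MAPs) from porcine brain, isolated by two cold/warm cycles. Buffer: 20 mM PIPES pH 6.8, 80 mM NaCl, 0.5 mM MgCl2, 1 mM EGTA, 1 mM DTT. Protein at 1.2 mg/mL (about 10 μM tubulin) with 0.6 mM GTP, 1% DMSO, 37 °C.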

K562 [5] = assay: Cell cycle arrest in human K562 cells assessed as accumulation at G2/M phase at 0.003 to. 1 ug/ml after 24 hrs by flow cytometric analysis; type: functional, cell-based
Outline: (§3)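 K562 cells (2 × 10^5/mL) exposed to graded concentrations for 24 h at 37 °C; vehicle DMSO/MeOH 1:1. Washed in PBS, fixed in ice-cold 70% ethanol, stained 30 min with propidium iodide 0.02 mg/mL plus RNase 0.2 mg/mL. DNA content read by flow cytometry with 488 nm excitation; G2/M fraction scored.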

K562 [6] = assay: Cell cycle arrest in human K562 cells assessed as accumulation at G2/M phase at 30 nM after 24 hrs by flow cytometric analysis; type: functional, cell-based; outline: as §3
cells = details: Homo sapiens, 451Lu, 48 h

IC50 (NCI-H460): 40 nM
IC50 (K562 [1]): 11 nM
IC50 (SK-OV-3): 24 nM
IC50 (BT-549): 16 nM
IC50 (SW480): 29 nM
IC50 (DLD-1): 16 nM
GI50 (SK-N-SH): 1.8 nM
GI50 (SK-N-AS): 1.8 nM
GI50 (SK-MEL-28): 2 nM
GI50 (HT-1080): 2.6 nM
GI50 (A-375): 2.7 nM
GI50 (MIA PaCa-2): 8.41 µM
GI50 (HT-29): 5.6 µM
GI50 (COLO 205): 4.26 µM
GI50 (BXPC-3): 2250 nM
GI50 (COLO-678): 62.3 nM
GI50 (ASPC1): > 10 µM
IC50 (Tubulin): 0.52 µM
IC50 (cells): 6 nM
SMILES: COc1ccc(C(=O)N2c3ccccc3Oc3cc(C#N)ccc32)cc1O
GI50 (MG-63): 1.8 nM
GI50 5637: 1.9 nM
GI50 (RD): 2 nM
GI50 [2]: 1130 nM
GI50 [3]: 95.1 nM
GI50 (IGROV-1): 63.3 nM
GI50 at 72 h [4]: > 10 µM
Activity (K562 [5]): Active
Activity (K562 [6]): Active
